Measured values as given in ChEMBL document CHEMBL1124777, “Specific bradycardic agents. 1. Chemistry, pharmacology, and structure-activity relationships of substituted benzazepinones, a-new class of compounds exerting antiischemic properties” (1990).
≈ marks a conversion by molar mass, not a printed value.

Columns and labels:
[1] = tested on: Rattus norvegicus; test: Bradycardic activity measured as a percentage decrease of heart rate after 5 mg/kg intravenous administration in anesthetized rats; format: functional
In short: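 Male Chbb:THOM rats (200–250 g) were anesthetized with pentobarbital sodium 50 mg/kg ip, with tracheal cannulation and artificial respiration. Heart rate was recorded continuously by an ECG-triggered beat-to-beat tachograph. Dose was 5 mg/kg iv via the jugular vein. Rate was read at 2, 5 and 20 min, and the reduction taken at 5 min.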

[2] = Ratio between the EC30 values of aortic contracture and atrial rate; format: functional, Cardiac atrium
In short: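 Guinea pig atria (300–500 g, either sex) in modified Tyrode's gassed with 98% O2/2% CO2, resting tension 1 g. Rate measured in spontaneously beating atria at 37 °C after at least 30 min equilibration. Rabbit aortic strips contracted with 40 mM KCl plus 1.8 mM CaCl2 to a plateau. EC30 is the concentration relaxing the contracture, or lowering the predrug rate, by 30%.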

[3] = species: Cavia porcellus; test: Evaluated in vitro for its effect on atrial contractility in electrically stimulated isolated guinea pig left atria; settings: Cardiac atrium
[4] = species: Oryctolagus cuniculus; test: Evaluated in vitro for the effect on K+ induced aortic contraction in isolated aortic strips of rabbit; format: functional; settings: Aorta
[5] = species: Cavia porcellus; test: Evaluated in vitro for the effect on spontaneous atrial rate in isolated guinea pig atria; format: functional; settings: Cardiac atrium
In short: (§1)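 Spontaneously beating guinea pig atria (either sex, 300–500 g) were held in modified Tyrode's solution gassed with 98% O₂/2% CO₂, at 1 g resting tension and 37 °C. Equilibration lasted at least 30 min, until rate varied by no more than 5 beats/min. Recording was isometric. EC₃₀ is the concentration lowering predrug rate by 30%, given with 95% confidence limits.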

[6] = Ratio between the EC30 values of atrial contractility and atrial rate; format: functional, Cardiac atrium
In short: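 Isolated guinea pig atria (300–500 g, either sex) in modified Tyrode's gassed with 98% O2/2% CO2, resting tension 1 g, isometric recording. Rate measured in spontaneously beating atria at 37 °C after ≥30 min equilibration. Contractility (g) measured in left atria paced at 2.5 Hz (3 ms pulses, 1.5× threshold), 30 °C, 20 min equilibration. EC30 is the concentration lowering the predrug value by 30%.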

[7] = species: Cavia porcellus; test: Evaluated in vitro for the effect on spontaneous rate in isolated guinea pig atria; format: functional; in short: as §1
[8] = tested on: Felis catus; test: Evaluated in vivo for bradycardic activity in anesthetized cat as a measure of percent decrease of heart rate after 1 mg/kg intravenous administration; format: functional
[9] = tested on: Felis catus; test: Evaluated in vivo for bradycardic activity in anesthetized cat as a measure of % decrease of heart rate after 1 mg/Kg intravenous administration of the compound.; format: functional

Row | Structure (SMILES) | Decrease [1] [%] | also measured
1 | COc1ccc(CCN(C)CCCN2CCc3ccccc3CC2=O)cc1OC.Cl | -35 | 
2 | COc1ccc(SCCCN(C)CCCN2CCc3cc(OC)c(OC)cc3CC2=O)cc1OC.Cl | -47 | 
3 | COc1ccc2c(c1)CC(=O)N(CCCN(C)CCc1ccc(OC)c(OC)c1)CC2.Cl.Cl | -44 | 
4 | COc1ccc(SCCN(C)CCCN2CCc3cc(OC)c(OC)cc3CC2=O)cc1OC.Cl | -44 | 
5 | COc1cc2c(cc1O)CCN(CCCN(C)CCc1ccc(OC)c(OC)c1)C(=O)C2.Cl | -47 | 
6 | COc1cc2c(cc1O)CC(=O)N(CCCN(C)CCc1ccc(OC)c(OC)c1)CC2 | -29 | 
7 | COc1ccc2c(c1)CCN(CCCN(C)CCc1ccc(OC)c(OC)c1)C(=O)C2.Cl | -31 | 
8 | COc1ccc(CCN(C)CCCN2CCc3cc(O)c(O)cc3CC2=O)cc1OC | -30 | 
9 | COc1cc2c(cc1OC)CC(=O)N(CCCN(C)CCc1ccc(N)cc1)CC2 | -30 | 
10 | COc1ccc(CCN(C)CCC[C@@](C#N)(c2ccc(OC)c(OC)c2)C(C)C)cc1OC [(S)-VERAPAMIL] |  | Ratio [2]: 0.409; EC30 [3]: 0.0611 µg/mL (≈ 0.134 µM); EC30 [4]: 0.0284 µg/mL (≈ 0.0625 µM); EC30 [5]: 0.0694 µg/mL (≈ 0.153 µM); Ratio [6]: 0.88
11 | COc1ccc(CCN(C)CC(C)CN2CCc3cc(OC)c(OC)cc3CC2=O)cc1OC.Cl (stereo not drawn) | -43 | 
12 | COc1ccc(CCN(C)CCCN2Cc3cc(OC)c(OC)cc3C2=O)cc1OC.Cl |  | EC30 [7]: 0.608 µg/mL; Ratio [2]: 35; EC30 [3]: 93.6 µg/mL; EC30 [4]: 21.3 µg/mL; Decrease [8]: -16%; Ratio [6]: 154
13 | COc1ccc(CCN(C)CC(O)CN2CCc3cc(OC)c(OC)cc3CC2=O)cc1OC (stereo not drawn) | -28 | 
14 | COc1ccc(CC[S+]([O-])CCCN2CCc3cc(OC)c(OC)cc3CC2=O)cc1OC (stereo not drawn) | -4 | 
15 | COc1ccc(CCN(C)CCCCN2CCc3cc(OC)c(OC)cc3CC2=O)cc1OC.Cl | -33 | 
16 | COc1cc2c(cc1OC)CC(=O)N(CCCN(C)CCc1ccc(Cl)c(Cl)c1)CC2.Cl.Cl | -47 | 
17 | COc1cc2c(cc1OC)CC(=O)N(CCCN(C)CCc1ccc(Cl)cc1)CC2.Cl | -55 | 
18 | COc1ccc(CCN(C)CCCN2CCc3ccc(OC)c(OC)c3CC2=O)cc1OC.Cl | -34 | 
19 | CCCN(CCCN1CCc2cc(OC)c(OC)cc2CC1=O)CCc1ccc(OC)c(OC)c1.Cl | -56 | 
20 | COc1ccc(OCCCCN(C)CCCN2CCc3cc(OC)c(OC)cc3CC2=O)cc1OC.Cl | -37 | 

Row | Structure (SMILES) | Decrease [1] [%] | also measured
21 | COc1ccc(CCS(=O)(=O)CCCN2CCc3cc(OC)c(OC)cc3CC2=O)cc1OC | -1 | 
22 | COc1ccc(CCN(C)CCCN2CCc3c(C)c(C)c(C)c(C)c3CC2=O)cc1OC.Cl | -41 | 
23 | COc1cc2c(cc1OC)CC(=O)N(CCCN(C)CCc1c(Cl)cccc1Cl)CC2.Cl.Cl.Cl.Cl | -13 | 
24 | COc1cc(OC)c(CCN(C)CCCN2CCc3cc(OC)c(OC)cc3CC2=O)c(OC)c1.Cl | -25 | 
25 | COc1cc2c(cc1OC)CC(=O)N(CCCN(C)CCc1ccc(OS(C)(=O)=O)cc1)CC2.Cl | -46 | 
26 | COc1ccc(CCN(C)CCCN2CCc3cc4c(cc3CC2=O)OCCO4)cc1OC.Cl | -49 | 
27 | COc1ccc(CCN(C)CCCN2CCc3cc(OC)c(OC)cc3CC2=O)cc1.Cl | -42 | 
28 | COc1ccc(CCN(C)CCCN2CCc3c(OC)ccc(OC)c3CC2=O)cc1OC.Cl | -21 | 
29 | CCOC(=O)N(CCCN1CCc2cc(OC)c(OC)cc2CC1=O)CCc1ccc(OC)c(OC)c1 | -8 | 
30 | COc1ccc(CN(C)CCCN2CCc3cc(OC)c(OC)cc3CC2=O)cc1OC | -26 | 
31 | COc1ccc(CCN(CCCN2CCc3cc(OC)c(OC)cc3CC2=O)C(C)=O)cc1OC | -3 | 
32 | COc1cc2c(cc1OC)CC(=O)N(CCCN(C)CCc1ccc(OCc3ccccc3)cc1)CC2 | -27 | 
33 | COc1cc2c(cc1OC)CC(=O)N(CCCN(C)CCc1ccccc1)CC2.Cl.Cl | -52 | 
34 | COc1ccc(CCSCCCN2CCc3cc(OC)c(OC)cc3CC2=O)cc1OC | 1 | 
35 | COc1ccc(N(C)CCCN2CCc3cc(OC)c(OC)cc3CC2=O)cc1OC | -17 | 
36 | CCCCOc1ccc(CCN(C)CCCN2CCc3cc(OC)c(OC)cc3CC2=O)cc1 | -55 | 
37 | COC(=O)C1=C(C)NC(C)=C(C(=O)OC)C1c1ccccc1[N+](=O)[O-] [NIFEDIPINE] |  | Ratio [2]: 0.036; EC30 [3]: 0.0149 µg/mL (≈ 0.043 µM); EC30 [4]: 0.00397 µg/mL (≈ 0.0115 µM); EC30 [5]: 0.11 µg/mL (≈ 0.318 µM); Ratio [6]: 0.135
38 | COc1ccc([C@@H]2Sc3ccccc3N(CCN(C)C)C(=O)[C@@H]2OC(C)=O)cc1 [DILTIAZEM] |  | Ratio [2]: 0.53; EC30 [3]: 2.73 µg/mL (≈ 6.59 µM); EC30 [4]: 0.0741 µg/mL (≈ 0.179 µM); EC30 [5]: 0.14 µg/mL (≈ 0.338 µM); Ratio [6]: 19.5
39 | COc1ccc(CCN(CCCN2CCc3cc(OC)c(OC)cc3CC2=O)CCc2ccc(OC)c(OC)c2)cc1OC | -28 | 
40 | COc1ccc(CCN(C)CCCN2CCc3cc(C)c(C)cc3CC2=O)cc1OC.Cl.Cl | -49 | 

Row | Structure (SMILES) | Decrease [1] [%] | also measured
41 | COc1ccc(NCCCN(C)CCCN2CCc3cc(OC)c(OC)cc3CC2=O)cc1OC | -51 | 
42 | COc1ccc(CCN(C)CCCN2CCc3cc(OC)c(OC)cc3C2=O)cc1OC.Cl |  | Decrease [9]: -29%
43 | COc1cc2c(cc1OC)CC(=O)N(CCCN(C)CCc1ccc(O)cc1)CC2.Cl | -33 | 
44 | COc1ccc(CCN(C)CCN2CCc3cc(OC)c(OC)cc3CC2=O)cc1OC.Cl | -13 | 
45 | COc1ccc(CCCCN(C)CCCN2CCc3cc(OC)c(OC)cc3CC2=O)cc1OC.Cl | -46 | 
46 | C=CCN(CCCN1CCc2cc(OC)c(OC)cc2CC1=O)CCc1ccc(OC)c(OC)c1.Cl | -65 | 
47 | COc1ccc(CCN(C)CCCN2CCc3cc(OC)c(OC)cc3CC2=O)cc1OC.Cl [ZATEBRADINE HYDROCHLORIDE] | -56 | Ratio [2]: 500; EC30 [3]: 108 µg/mL; EC30 [4]: 15 µg/mL; EC30 [5]: 0.03 µg/mL; Decrease [9]: -56%; Ratio [6]: 3600
48 | COc1ccc(CC[N+](C)(C)CCCN2CCc3cc(OC)c(OC)cc3CC2=O)cc1OC.[I-] | -9 | 
49 | COc1ccc(CCCN(C)CCCN2CCc3cc(OC)c(OC)cc3CC2=O)cc1OC.Cl | -55 | 
50 | COc1ccc(OCCCN(C)CCCN2CCc3cc(OC)c(OC)cc3CC2=O)cc1OC.Cl | -63 | 
51 | COc1ccc(CCN(C)CCCN2CCc3cc4c(cc3CC2=O)OCO4)cc1OC.Cl | -42 | 
52 | COc1cc2c(cc1OC)CC(=O)N(CCCN(C)CCc1cc(OC)c(OC)c(OC)c1)CC2.Cl | -21 | 
53 | COc1ccc(CCN(C)CCCN2CCCc3cc(OC)c(OC)cc3C2=O)cc1OC |  | Decrease [9]: -8%
54 | COc1cc2c(cc1OC)CC(=O)N(CCCN(C)CCc1ccc(N(C)C)cc1)CC2.Cl.Cl | -60 | 
55 | COc1ccc(CCCCCN(C)CCCN2CCc3cc(OC)c(OC)cc3CC2=O)cc1OC.Cl | -36 | 
56 | COc1ccc(CCNCCCN2CCc3cc(OC)c(OC)cc3CC2=O)cc1OC.Cl | -66 | 
57 | COc1ccc(NCCN(C)CCCN2CCc3cc(OC)c(OC)cc3CC2=O)cc1OC | -39 | 
58 | COc1cc2c(cc1OC)CC(=O)N(CCCN(C)CCc1ccc(C(C)(C)C)cc1)CC2.Cl.Cl | -58 | 
59 | COc1ccc(OCCN(C)CCCN2CCc3cc(OC)c(OC)cc3CC2=O)cc1OC.Cl | -59 | 
60 | COc1cc2c(cc1OC)CC(=O)N(CCCN(C)CCc1ccc([N+](=O)[O-])cc1)CC2.Cl | -41 | 
